For 22 compounds, IC50 and Retention time results are on record in ChEMBL document CHEMBL1132446, “Design, synthesis, and evaluation of Phe-Gly mimetics: heterocyclic building blocks for pseudopeptides” (J Med Chem, 1999).

The target of one experiment is Substance-P receptor (Rattus norvegicus, UniProt P14600). The experiment is described as follows: Affinity for rat Tachykinin receptor 1 determined in displacement screening by using radioligand 3,4-[3H]-(L-Pro e2) SP.
A short description of experiment [1]: Retention time of the compound. The procedure, abridged: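 Analytical reversed-phase HPLC on a C-18 column (8 × 100 mm), eluting with CH3CN/H2O/0.1% TFA gradients. The gradient differs by compound: 0-60% at 1 mL/min over 30 min, or 5-65%, 20-60% or 0-60% at 0.5 mL/min over 30 min.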
Experiment [2] deals with T1, Mu-type opioid receptor (Rattus norvegicus, UniProt P33535). The experiment is described as follows: The compound was tested for binding affinity towards rat Opioid receptor mu 1 by displacing [3H]DAMGO.
T1 sequence (P33535 whole entry): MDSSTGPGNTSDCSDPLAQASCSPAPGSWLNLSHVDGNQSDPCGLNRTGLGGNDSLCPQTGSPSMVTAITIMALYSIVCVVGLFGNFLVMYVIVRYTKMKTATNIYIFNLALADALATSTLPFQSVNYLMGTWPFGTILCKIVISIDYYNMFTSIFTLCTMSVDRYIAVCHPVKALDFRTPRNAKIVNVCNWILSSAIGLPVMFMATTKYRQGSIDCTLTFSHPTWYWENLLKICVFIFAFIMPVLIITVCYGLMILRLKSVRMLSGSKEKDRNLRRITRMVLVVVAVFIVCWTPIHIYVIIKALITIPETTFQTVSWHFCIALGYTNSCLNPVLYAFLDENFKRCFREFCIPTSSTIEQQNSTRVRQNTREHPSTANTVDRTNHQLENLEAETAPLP
The target of experiment [3] is T1, Mu-type opioid receptor. The experiment can be described thus: The compound was tested for binding affinity towards [3H]DAMGO, in rat Opioid receptor mu 1. The procedure, abridged: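 Rat whole-brain (minus cerebellum) membranes from sucrose homogenisation, differential centrifugation and hypotonic lysis, in 50 mM Tris-HCl pH 7.4. […] Incubation 30 min at 25 °C, ended by filtration on PEI-soaked GF-C filters. Triplicates, three experiments, IC50 as mean ± SEM.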

Numbered stars: 1 amine (or outer) side, 2 acyl side, 3 side chain; on linkers, the order of the positions; unused ones are H or OH. Square brackets hold non-standard residues; d marks the D form. Peptide text beside a SMILES is read from it. X9 = O=C(Cc1nnc([C@H](Cc2ccccc2)N[*:1])[nH]1)[*:2]; X7 = O=C(c1nnc([C@H](Cc2ccccc2)N[*:1])[nH]1)[*:2]; X3 = O=C(c1nnc([C@H](Cc2ccccc2)N[*:1])o1)[*:2]; X4 = O=C(c1noc([C@H](Cc2ccccc2)N[*:1])n1)[*:2] A value given as a limit tells only on which side of the number the result lay.

Substance-P receptor, sequence (P14600 whole entry): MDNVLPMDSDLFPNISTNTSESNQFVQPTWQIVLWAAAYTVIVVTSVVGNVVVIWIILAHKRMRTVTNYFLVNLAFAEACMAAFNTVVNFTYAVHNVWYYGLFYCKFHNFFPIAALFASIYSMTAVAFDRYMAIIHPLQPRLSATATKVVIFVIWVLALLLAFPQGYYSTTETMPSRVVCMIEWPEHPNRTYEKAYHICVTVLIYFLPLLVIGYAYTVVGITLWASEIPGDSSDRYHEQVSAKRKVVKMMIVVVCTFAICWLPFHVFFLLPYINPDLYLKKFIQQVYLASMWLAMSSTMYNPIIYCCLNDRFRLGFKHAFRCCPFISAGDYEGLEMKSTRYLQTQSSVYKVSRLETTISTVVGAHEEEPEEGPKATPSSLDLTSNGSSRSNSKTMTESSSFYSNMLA

With `C[C@@H](NC(=O)[C@@H](N)Cc1ccc(O)cc1)C(=O)NCC(=O)N(C)[C@@H](Cc1ccccc1)C(=O)NCCO` [DAMGO], the IC50 on Substance-P receptor was > 1000 nM.
Take `CCOC(=O)Cc1n[nH]c([C@H](Cc2ccccc2)NC(=O)OC(C)(C)C)n1`: in experiment [1], the Retention time came to 22.1 min.
As to `CSCC[C@H](NC(=O)[C@H](CC(C)C)NC(=O)Cc1noc([C@H](Cc2ccccc2)NC(=O)[C@H](Cc2ccccc2)NC(=O)[C@H](CCC(N)=O)NC(=O)[C@H](CCC(N)=O)NC(=O)[C@@H]2CCCN2C(=O)[C@H](CCCCN)NC(=O)[C@@H]2CCCN2C(=O)[C@@H](N)CCCN=C(N)N)n1)C(N)=O` (stereo in doubt; form 1), the 50% inhibitory concentration (IC50) on Substance-P receptor was > 1000 nM.
`C[C@@H](NC(=O)[C@@H](N)Cc1ccc(O)cc1)C(=O)N[C@@H](Cc1ccccc1)c1n[nH]c(CN[C@@H](Cc2ccc(O)cc2)C(=O)N2CCC[C@H]2C(=O)N[C@@H](CO)C(N)=O)n1` came in with a Retention time in experiment [1] of 20.2 min.
As to `C[C@@H](NC(=O)[C@@H](N)Cc1ccc(O)cc1)C(=O)N[C@@H](Cc1ccccc1)c1nc(N[C@@H](Cc2ccc(O)cc2)C(=O)N2CCC[C@H]2C(=O)N[C@@H](CO)C(N)=O)no1`, the Retention time in experiment [1] was determined as 22.7 min.
For the compound `C[C@@H](NC(=O)[C@@H](N)Cc1ccc(O)cc1)C(=O)N[C@@H](Cc1ccccc1)c1n[nH]c(CC(=O)N[C@@H](Cc2ccc(O)cc2)C(=O)N2CCC[C@H]2C(=O)N[C@@H](CO)C(N)=O)n1`, the results for the IC50 at Substance-P receptor and on Mu-type opioid receptor [2] were > 1000 nM and 21 nM, respectively.
On the same counts, the results for `C[C@@H](NC(=O)[C@@H](N)Cc1ccc(O)cc1)C(=O)N[C@@H](Cc1ccccc1)c1nc(C(=O)N[C@@H](Cc2ccc(O)cc2)C(=O)N2CCC[C@H]2C(=O)N[C@@H](CO)C(N)=O)no1` are > 1000 nM and 17 nM.
In turn, `C[C@@H](NC(=O)[C@@H](N)Cc1ccc(O)cc1)C(=O)N[C@@H](Cc1ccccc1)c1nc(CN[C@@H](Cc2ccc(O)cc2)C(=O)N2CCC[C@H]2C(=O)N[C@@H](CO)C(N)=O)no1` showed a Retention time in experiment [1] of 21 min.
Regarding `C[C@@H](NC(=O)[C@@H](N)Cc1ccc(O)cc1)C(=O)N[C@@H](Cc1ccccc1)c1nnc(C(=O)N[C@@H](Cc2ccc(O)cc2)C(=O)N2CCC[C@H]2C(=O)N[C@@H](CO)C(N)=O)[nH]1`, the values for the IC50 on Substance-P receptor and on Mu-type opioid receptor [2] were > 1000 nM and 490 nM, respectively.
`C[C@@H](NC(=O)[C@@H](N)Cc1ccc(O)cc1)C(=O)N[C@@H](Cc1ccccc1)c1nnc(CN[C@@H](Cc2ccc(O)cc2)C(=O)N2CCC[C@H]2C(=O)N[C@@H](CO)C(N)=O)o1`: in experiment [1], the Retention time is 34 min.
Regarding `C[C@@H](NC(=O)[C@@H](N)Cc1ccc(O)cc1)C(=O)N[C@@H](Cc1ccccc1)c1nc(CC(=O)N[C@@H](Cc2ccc(O)cc2)C(=O)N2CCC[C@H]2C(=O)N[C@@H](CO)C(N)=O)no1`, the IC50 is > 1000 nM on Substance-P receptor and 12 nM on Mu-type opioid receptor [2].
As to `C[C@@H](NC(=O)[C@@H](N)Cc1ccc(O)cc1)C(=O)N[C@@H](Cc1ccccc1)c1n[nH]c(N[C@@H](Cc2ccc(O)cc2)C(=O)N2CCC[C@H]2C(=O)N[C@@H](CO)C(N)=O)n1`, in experiment [1], the Retention time stood at 20.6 min.
The same measure, in the same setting: under `CC(C)(C)OC(=O)N[C@@H](Cc1ccccc1)c1nc(CCO)no1` stands 30.9 min.
Regarding `CSCC[C@H](NC(=O)[C@H](CC(C)C)NC(=O)c1nnc([C@H](Cc2ccccc2)NC(=O)[C@H](Cc2ccccc2)NC(=O)[C@H](CCC(N)=O)NC(=O)[C@H](CCC(N)=O)NC(=O)[C@@H]2CCCN2C(=O)[C@H](CCCCN)NC(=O)[C@@H]2CCCN2C(=O)[C@@H](N)CCCNC(=N)N)o1)C(N)=O` (H-RPKPQQF[X3]LM-NH2), the IC50 on Substance-P receptor is > 1000 nM.
On the same count and under the same terms, the value for `CSCC[C@H](NC(=O)[C@H](CC(C)C)NC(=O)Cc1noc([C@H](Cc2ccccc2)NC(=O)[C@H](Cc2ccccc2)NC(=O)[C@H](CCC(N)=O)NC(=O)[C@H](CCC(N)=O)NC(=O)[C@@H]2CCCN2C(=O)[C@H](CCCCN)NC(=O)[C@@H]2CCCN2C(=O)[C@@H](N)CCCN=C(N)N)n1)C(N)=O` (stereo in doubt; form 2) was 307 nM; that for `CSCC[C@H](NC(=O)[C@H](CC(C)C)NC(=O)c1nnc([C@H](Cc2ccccc2)NC(=O)[C@H](Cc2ccccc2)NC(=O)[C@H](CCC(N)=O)NC(=O)[C@H](CCC(N)=O)NC(=O)[C@@H]2CCCN2C(=O)[C@H](CCCCN)NC(=O)[C@@H]2CCCN2C(=O)[C@@H](N)CCCNC(=N)N)[nH]1)C(N)=O` (H-RPKPQQF[X7]LM-NH2) was > 1000 nM.
The same measure, in the same setting: the value for `CSCC[C@H](NC(=O)[C@H](CC(C)C)NC(=O)c1noc([C@H](Cc2ccccc2)NC(=O)[C@H](Cc2ccccc2)NC(=O)[C@H](CCC(N)=O)NC(=O)[C@H](CCC(N)=O)NC(=O)[C@@H]2CCCN2C(=O)[C@H](CCCCN)NC(=O)[C@@H]2CCCN2C(=O)[C@@H](N)CCCN=C(N)N)n1)C(N)=O` (H-RPKPQQF[X4]LM-NH2) was > 1000 nM.
`C[C@@H](NC(=O)[C@@H](N)Cc1ccc(O)cc1)C(=O)N[C@@H](Cc1ccccc1)c1nnc(N[C@@H](Cc2ccc(O)cc2)C(=O)N2CCC[C@H]2C(=O)N[C@@H](CO)C(N)=O)o1` gave a Retention time in experiment [1] of 22 min.
Regarding `C[C@@H](NC(=O)[C@@H](N)Cc1ccc(O)cc1)C(=O)N[C@@H](Cc1ccccc1)c1nnc(CC(=O)N[C@@H](Cc2ccc(O)cc2)C(=O)N2CCC[C@H]2C(=O)N[C@@H](CO)C(N)=O)o1`, the IC50 on Substance-P receptor is > 1000 nM; at Mu-type opioid receptor [2] it was 31 nM.
For `CSCC[C@H](NC(=O)[C@H](CC(C)C)NC(=O)Cc1nnc([C@H](Cc2ccccc2)NC(=O)[C@H](Cc2ccccc2)NC(=O)[C@H](CCC(N)=O)NC(=O)[C@H](CCC(N)=O)NC(=O)[C@@H]2CCCN2C(=O)[C@H](CCCCN)NC(=O)[C@@H]2CCCN2C(=O)[C@@H](N)CCCNC(=N)N)[nH]1)C(N)=O` (H-RPKPQQF[X9]LM-NH2), the IC50 on Substance-P receptor was > 1000 nM.
Consider `C[C@@H](NC(=O)[C@@H](N)Cc1ccc(O)cc1)C(=O)N[C@@H](Cc1ccccc1)C(=O)NCC(=O)N[C@@H](Cc1ccc(O)cc1)C(=O)N1CCC[C@H]1C(=O)N[C@@H](CO)C(N)=O` [DERMORPHIN], for which the values for the half-inhibitory concentration (IC50) on Substance-P receptor and at Mu-type opioid receptor [3] were > 1000 nM and 6.2 nM, respectively.
As to `C[C@@H](NC(=O)[C@@H](N)Cc1ccc(O)cc1)C(=O)N[C@@H](Cc1ccccc1)c1nnc(C(=O)N[C@@H](Cc2ccc(O)cc2)C(=O)N2CCC[C@H]2C(=O)N[C@@H](CO)C(N)=O)o1`, the results for the IC50 at Substance-P receptor and on Mu-type opioid receptor [2] were > 1000 nM and 20 nM, respectively.
